The EC50 is the concentration at which the effect is half-maximal. A low value points to greater potency.

This is an account of results in ChEMBL document CHEMBL2176931, “Plakilactones from the marine sponge Plakinastrella mamillaris. Discovery of a new class of marine ligands of peroxisome proliferator-activated receptor γ” (J Med Chem, 2012).

Activity calls are given as the source filed them. The rule behind the calls is not given here.

Experiment [1] addresses T1, Peroxisome proliferator-activated receptor delta (Homo sapiens) (UniProt Q03181).
T1 sequence (whole entry): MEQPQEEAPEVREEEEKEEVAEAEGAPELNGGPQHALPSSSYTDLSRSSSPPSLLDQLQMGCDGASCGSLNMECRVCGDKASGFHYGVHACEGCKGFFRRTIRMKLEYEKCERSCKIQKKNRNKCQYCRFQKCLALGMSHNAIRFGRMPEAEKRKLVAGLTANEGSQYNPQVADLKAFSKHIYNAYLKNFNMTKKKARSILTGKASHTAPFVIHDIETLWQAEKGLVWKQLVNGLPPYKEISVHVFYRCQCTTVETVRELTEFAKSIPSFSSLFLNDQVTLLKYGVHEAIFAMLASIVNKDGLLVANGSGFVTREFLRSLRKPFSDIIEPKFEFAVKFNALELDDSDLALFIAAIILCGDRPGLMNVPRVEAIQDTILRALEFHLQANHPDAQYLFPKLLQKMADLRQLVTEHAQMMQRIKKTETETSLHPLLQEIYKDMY
Nature of the experiment: Transactivation of GAL4-fused PPARbeta ligand binding domain transfected in human HepG2 cells at 10 uM after 18 hrs by luciferase reporter gene assay. In kind it is cell-based. On the technique in general: In a reporter assay the amount or activity of a reporter protein is the signal.

Experiment [2] has as its target T2, Peroxisome proliferator-activated receptor alpha (Homo sapiens) (UniProt Q07869).
T2 sequence (whole entry): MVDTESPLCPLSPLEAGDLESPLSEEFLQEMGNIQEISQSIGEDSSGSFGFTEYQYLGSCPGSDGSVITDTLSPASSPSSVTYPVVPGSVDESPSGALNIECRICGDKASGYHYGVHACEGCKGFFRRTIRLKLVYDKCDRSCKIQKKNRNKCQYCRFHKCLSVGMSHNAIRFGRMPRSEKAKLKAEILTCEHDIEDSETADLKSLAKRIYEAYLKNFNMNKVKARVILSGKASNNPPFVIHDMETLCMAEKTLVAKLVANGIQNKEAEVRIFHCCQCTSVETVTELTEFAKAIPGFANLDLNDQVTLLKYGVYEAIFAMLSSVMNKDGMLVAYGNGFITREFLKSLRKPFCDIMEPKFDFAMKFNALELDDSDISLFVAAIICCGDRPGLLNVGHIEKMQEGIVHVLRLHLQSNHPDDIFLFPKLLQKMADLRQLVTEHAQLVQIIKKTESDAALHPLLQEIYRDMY
In words: Transactivation of GAL4-fused PPARalpha ligand binding domain transfected in human HepG2 cells at 10 uM after 18 hrs by luciferase reporter gene assay. In kind it is cell-based.

Experiment [3] has as its target T3, Peroxisome proliferator-activated receptor gamma (Homo sapiens) (UniProt P37231).
T3 sequence (whole entry): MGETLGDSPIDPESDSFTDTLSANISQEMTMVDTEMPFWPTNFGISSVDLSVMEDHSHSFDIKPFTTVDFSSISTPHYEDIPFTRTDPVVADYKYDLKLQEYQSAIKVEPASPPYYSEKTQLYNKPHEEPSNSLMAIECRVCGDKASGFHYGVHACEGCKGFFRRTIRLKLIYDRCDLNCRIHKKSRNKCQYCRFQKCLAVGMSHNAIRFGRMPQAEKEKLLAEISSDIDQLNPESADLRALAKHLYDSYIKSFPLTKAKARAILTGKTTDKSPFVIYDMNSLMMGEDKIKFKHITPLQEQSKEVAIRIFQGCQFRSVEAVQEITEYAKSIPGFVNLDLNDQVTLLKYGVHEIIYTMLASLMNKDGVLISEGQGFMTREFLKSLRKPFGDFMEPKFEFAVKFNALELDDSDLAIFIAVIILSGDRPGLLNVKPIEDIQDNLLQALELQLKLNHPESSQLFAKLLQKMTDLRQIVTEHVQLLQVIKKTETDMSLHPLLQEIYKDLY
Nature of the experiment: Covalent binding affinity to N-terminal His6-tagged PPARgamma ligand binding domain (195 to 477 amino acid residues) at 20 uM after 60 to 180 mins by RP-LC-MS analysis. An outline of the steps:
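PPARγ-LBD (1 μM) incubated with compound (20 μM) in PBS pH 7.5 at 37 °C for 60 and 180 min; aliquots analysed by RP-LC-MS on C4 column, 20–70% aqueous acetonitrile gradient with 0.05% TFA/1% formic acid over 25 min, spectra m/z 1500–3000.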

The target in experiment [4] is T3, Peroxisome proliferator-activated receptor gamma (Homo sapiens). Nature of the experiment: Transactivation of GAL4-fused PPARgamma ligand binding domain transfected in human HepG2 cells at 10 uM after 18 hrs by luciferase reporter gene assay. Type of experiment: cell-based.
Experiment [5] has the same target. In words: Antagonist activity at GAL4-fused PPARgamma ligand binding domain transfected in human HepG2 cells assessed as decrease in rosiglitazone-induced transactivation at 50 uM after 18 hrs by luciferase reporter gene assay. Type of experiment: cell-based.
For experiment [6] the target is unchanged. In words: Transactivation of PPARgamma in human THP1 cells assessed as decrease in LPS-induced MCP1 mRNA expression at 10 uM preincubated for 3 hrs prior to LPS challenge measured after 18 hrs by RT-PCR analysis relative to untreated control. Type of experiment: cell-based. As to conditions: THP-1. An outline of the steps:
(§1)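 Serum-starved THP-1 cells pretreated 3 h with 10 μM compound (rosiglitazone 100 nM reference), then LPS 1 μg/mL for 18 h; total RNA SYBR Green real-time PCR, GAPDH-normalized, expressed relative to untreated cells set to 1; triplicate, repeated twice.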

The target is the same in experiment [7]. Nature of the experiment: Transactivation of PPARgamma in human THP1 cells assessed as decrease in LPS-induced IL6 mRNA expression at 10 uM preincubated for 3 hrs prior to LPS challenge measured after 18 hrs by RT-PCR analysis relative to untreated control. As to conditions: THP-1. Type of experiment: cell-based. An outline of the steps:
as §1

For experiment [8] the target is unchanged. Nature of the experiment: Transactivation of PPARgamma in human HepG2 cells assessed as induction of PEPCK mRNA expression at 10 uM after 18 hrs by RT-PCR analysis relative to untreated control. Type of experiment: cell-based. The method in brief:
(§2)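 Serum-starved HepG2 cells (E-MEM, 10% FBS at maintenance, 37 °C) treated 18 h with 10 μM compound; total RNA by TRIzol, DNase I, random-primed RT; SYBR Green qPCR, 40 cycles; normalized to GAPDH, relative to untreated cells set to 1; triplicate, experiment repeated twice.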

Experiment [9] shares this target. In words: Transactivation of PPARgamma in human HepG2 cells assessed as induction of SCD1 mRNA expression at 10 uM after 18 hrs by RT-PCR analysis relative to untreated control. Type of experiment: cell-based. The method in brief:
as §2

Experiment [10] has the same target. Nature of the experiment: Transactivation of PPARgamma in human HepG2 cells assessed as induction of CD36 mRNA expression at 10 uM after 18 hrs by RT-PCR analysis relative to untreated control. In kind it is cell-based. An outline of the steps:
as §2

Experiment [11] shares this target. Nature of the experiment: (§3) Transactivation of GAL4-fused PPARgamma ligand binding domain transfected in human HepG2 cells by luciferase reporter gene assay. Type of experiment: cell-based. An outline of the steps:
(§4)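 GAL4–PPARγ LBD luciferase transactivation in HepG2 cells; concentration–response at 1, 10 and 50 μM (rosiglitazone 10, 100, 500 nM); luciferase measured in cell extracts; relative EC50 estimated from curves; mean ± SE of three experiments.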

Experiment [12] addresses T4, Peroxisome proliferator-activated receptor gamma (Homo sapiens, UniProt P37231).
T4 sequence (P37231 whole entry): T3 sequence (whole entry)
The experiment is described as §3. In kind it is cell-based. The method in brief:
as §4

Experiment [13] concerns the target T3, Peroxisome proliferator-activated receptor gamma (Homo sapiens). Nature of the experiment: Covalent binding affinity to N-terminal His6-tagged PPARgamma ligand binding domain (195 to 477 amino acid residues) by MALDI-MS and MALDI-MS/MS method. The method in brief:
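Protein–ligand adduct digested with trypsin (E:S 1:100, 1 h, 37 °C), desalted on C18 ZIP-TIP, analysed by MALDI-MS in reflectron positive mode with α-cyano-4-hydroxycinnamic acid matrix, m/z 700–5000; peptide numbering per full-length PPARγ.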

Take `CCC1=C[C@@](CC)(C/C(=C/[C@@H](O)CC)CC)O/C1=C\C(=O)OC`: the outcome in experiment [1] and in experiment [2] was inactive.

`CC/C=C/[C@H](CC)C[C@]1(CC)C=C(CC)C(=O)O1`: the outcome in experiment [1] and in experiment [2] was inactive.

Regarding `CCC1=C[C@@](CC)(C/C(=C\[C@H](O)CC)CC)OC1=O`, the result in [1] and in [2] was inactive.

In the case of `CCC1=C[C@@](CC)(C[C@@H](CC)CCC(C)=O)O/C1=C\C(=O)OC`, the result in experiment [3] and in experiment [4] was inactive.

As for `CCCC[C@H](CC)C[C@]1(CC)C=C(CC)/C(=C/C(=O)OC)O1`, the result in experiment [1] and in experiment [2] was inactive. Besides, in experiment [5], the outcome was Active.

Take `CCC1=C[C@@](CC)(C/C(=C/[C@@H](O)CC)CC)OC1=O`: the result in experiment [1] and in experiment [2] was inactive.

In the case of `CCC1=C[C@@](CC)(C[C@@H](CC)CCC(C)=O)OC1=O`, the result in [3] and in experiment [4] was inactive.

In the case of `CCC1=C[C@@](CC)(C[C@H](/C=C/[C@@H](C)O)CC)OC1=O`, the result in experiment [1] and in experiment [2] was inactive.

For the compound `CC/C=C/[C@H](CC)C[C@]1(CC)C=C(CC)/C(=C/C(=O)OC)O1`, the result in experiment [1] and in experiment [2] was inactive. Besides, in experiment [5], the outcome was Active.

Consider `CCC1=C[C@@](CC)(C[C@H](/C=C/[C@H](C)O)CC)O/C1=C\C(=O)OC`, for which the result in [6], in [7], in [8], in experiment [9], in experiment [10] and in experiment [4] was Active. Also, in [11], the Activity entry was “Dose-dependent effect”. Also, the EC50 in experiment [12] came out at 10 µM. The result in experiment [1] and in experiment [2] was inactive.

Turning to `CCCC[C@H](CC)C[C@]1(CC)C=C(CC)C(=O)O1`, the result in experiment [1] and in experiment [2] was inactive.

Take `CC[C@@H]1C[C@@]2(CC)O/C(=C\C(=O)OC)[C@@]3(CC)OO[C@H]([C@@H](C)O)[C@@H]1[C@@H]23`: the outcome in [1] and in [2] was inactive.

On to `CCC1=C[C@@](CC)(C[C@H](/C=C/C(C)=O)CC)O/C1=C\C(=O)OC`, for which the result in experiment [13], in experiment [8], in experiment [9], in experiment [3] and in experiment [4] was Active. Moreover, the result in experiment [10], in experiment [1] and in experiment [2] was inactive. Also, the Activity entry in experiment [11] is “Dose-dependent effect”. This compound returned an EC50 in experiment [12] of 5 µM.

In the case of `CCC1=C[C@@](CC)(C[C@H](/C=C/C(C)=O)CC)OC1=O`, the outcome in experiment [8], in experiment [1] and in experiment [2] was inactive. Besides, the outcome in experiment [9], in experiment [10], in [3] and in [4] was Active. Besides, the Activity entry in experiment [11] is “Dose-dependent effect”. In [12], the concentration giving a half-maximal response (EC50) amounted to 2 µM.

On to `CCC1=C[C@@](CC)(C/C(=C\[C@@H](O)CC)CC)OC1=O`, for which the outcome in experiment [1] and in experiment [2] was inactive.
